# Laboratory results taken from ChEMBL document CHEMBL4428070, “Design, synthesis, and evaluation of 4,6-diaminonicotinamide derivatives as novel and potent immunomodulators targeting JAK3” (Bioorg Med Chem, 2016).
# Tests used:
# [1] = biological target: T1, Tyrosine-protein kinase JAK3 (Homo sapiens, UniProt P52333); assay: Inhibition of human JAK3 assessed as reduction in phosphorylation of Biotin-Lyn-Substrate-2 after 1 hr in presence of ATP by ELISA
# T1 sequence (P52333 whole entry): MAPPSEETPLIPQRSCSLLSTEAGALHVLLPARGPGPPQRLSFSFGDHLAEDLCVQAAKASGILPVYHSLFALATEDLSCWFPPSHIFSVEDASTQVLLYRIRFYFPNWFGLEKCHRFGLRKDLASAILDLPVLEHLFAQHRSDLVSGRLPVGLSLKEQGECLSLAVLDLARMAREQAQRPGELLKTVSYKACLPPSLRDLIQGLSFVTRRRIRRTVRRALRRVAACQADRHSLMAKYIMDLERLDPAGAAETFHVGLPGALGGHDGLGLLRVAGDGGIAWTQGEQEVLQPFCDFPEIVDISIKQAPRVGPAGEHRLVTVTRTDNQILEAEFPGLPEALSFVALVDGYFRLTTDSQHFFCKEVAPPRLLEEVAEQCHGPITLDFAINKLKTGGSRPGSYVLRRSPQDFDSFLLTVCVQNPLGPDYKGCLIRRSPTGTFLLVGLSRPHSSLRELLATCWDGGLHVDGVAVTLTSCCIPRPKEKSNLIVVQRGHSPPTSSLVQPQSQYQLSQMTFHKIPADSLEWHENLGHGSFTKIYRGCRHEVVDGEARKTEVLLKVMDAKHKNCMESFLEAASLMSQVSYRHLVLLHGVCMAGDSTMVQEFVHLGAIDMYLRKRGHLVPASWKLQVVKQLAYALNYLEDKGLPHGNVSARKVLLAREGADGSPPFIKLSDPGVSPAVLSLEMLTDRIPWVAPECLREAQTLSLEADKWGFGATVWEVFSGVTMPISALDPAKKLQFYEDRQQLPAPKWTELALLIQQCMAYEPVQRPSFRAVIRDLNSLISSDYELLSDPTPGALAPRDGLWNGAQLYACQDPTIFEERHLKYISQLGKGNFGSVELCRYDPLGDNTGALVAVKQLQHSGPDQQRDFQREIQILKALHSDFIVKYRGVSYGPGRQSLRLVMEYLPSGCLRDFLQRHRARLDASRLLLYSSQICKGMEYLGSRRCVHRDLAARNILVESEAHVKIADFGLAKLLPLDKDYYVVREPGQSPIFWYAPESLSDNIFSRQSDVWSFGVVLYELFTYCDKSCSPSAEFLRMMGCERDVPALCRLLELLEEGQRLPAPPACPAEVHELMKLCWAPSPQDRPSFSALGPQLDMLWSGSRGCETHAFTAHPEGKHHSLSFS
# [2] = biological target: Voltage-gated inwardly rectifying potassium channel KCNH2 (Homo sapiens, UniProt Q12809); assay: Inhibition of human ERG expressed in CHO-K1 cells after 10 mins by Rb efflux assay; format: cell-based
# Voltage-gated inwardly rectifying potassium channel KCNH2, sequence (Q12809 whole entry): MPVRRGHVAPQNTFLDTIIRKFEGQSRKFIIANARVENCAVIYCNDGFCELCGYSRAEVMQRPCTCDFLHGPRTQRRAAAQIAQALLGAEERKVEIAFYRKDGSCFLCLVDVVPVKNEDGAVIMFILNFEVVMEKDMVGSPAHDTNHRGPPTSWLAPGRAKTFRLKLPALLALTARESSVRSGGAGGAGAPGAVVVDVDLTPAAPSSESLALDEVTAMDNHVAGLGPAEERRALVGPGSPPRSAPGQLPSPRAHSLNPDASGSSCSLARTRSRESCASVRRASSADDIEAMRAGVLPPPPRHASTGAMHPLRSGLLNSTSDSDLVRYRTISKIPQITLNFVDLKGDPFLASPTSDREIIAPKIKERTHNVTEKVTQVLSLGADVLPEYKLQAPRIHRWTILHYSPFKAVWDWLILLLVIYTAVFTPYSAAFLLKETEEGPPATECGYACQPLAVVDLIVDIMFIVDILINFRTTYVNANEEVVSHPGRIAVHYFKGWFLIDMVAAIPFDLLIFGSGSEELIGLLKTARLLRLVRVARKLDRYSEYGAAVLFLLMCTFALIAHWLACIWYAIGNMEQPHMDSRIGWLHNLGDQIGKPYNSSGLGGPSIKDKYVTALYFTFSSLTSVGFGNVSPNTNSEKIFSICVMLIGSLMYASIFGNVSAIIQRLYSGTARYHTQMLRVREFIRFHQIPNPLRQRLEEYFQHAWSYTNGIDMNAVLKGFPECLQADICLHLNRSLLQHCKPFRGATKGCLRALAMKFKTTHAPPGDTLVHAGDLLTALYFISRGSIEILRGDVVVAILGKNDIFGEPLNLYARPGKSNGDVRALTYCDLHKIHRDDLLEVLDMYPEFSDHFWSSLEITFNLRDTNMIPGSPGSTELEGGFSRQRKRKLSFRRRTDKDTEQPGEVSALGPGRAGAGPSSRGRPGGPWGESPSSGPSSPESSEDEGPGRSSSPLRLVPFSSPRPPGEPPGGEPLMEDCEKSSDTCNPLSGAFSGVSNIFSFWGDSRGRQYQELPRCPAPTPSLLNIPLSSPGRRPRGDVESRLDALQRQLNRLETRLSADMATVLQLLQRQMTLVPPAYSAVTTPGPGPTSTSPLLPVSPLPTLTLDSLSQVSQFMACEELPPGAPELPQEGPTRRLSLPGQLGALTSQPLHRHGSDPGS
# [3] = biological target: Tyrosine-protein kinase JAK2 (Homo sapiens, UniProt O60674); assay: Inhibition of human JAK2 assessed as reduction in phosphorylation of Biotin-Lyn-Substrate-2 after 1 hr in presence of ATP by ELISA
# Tyrosine-protein kinase JAK2, sequence (O60674 whole entry): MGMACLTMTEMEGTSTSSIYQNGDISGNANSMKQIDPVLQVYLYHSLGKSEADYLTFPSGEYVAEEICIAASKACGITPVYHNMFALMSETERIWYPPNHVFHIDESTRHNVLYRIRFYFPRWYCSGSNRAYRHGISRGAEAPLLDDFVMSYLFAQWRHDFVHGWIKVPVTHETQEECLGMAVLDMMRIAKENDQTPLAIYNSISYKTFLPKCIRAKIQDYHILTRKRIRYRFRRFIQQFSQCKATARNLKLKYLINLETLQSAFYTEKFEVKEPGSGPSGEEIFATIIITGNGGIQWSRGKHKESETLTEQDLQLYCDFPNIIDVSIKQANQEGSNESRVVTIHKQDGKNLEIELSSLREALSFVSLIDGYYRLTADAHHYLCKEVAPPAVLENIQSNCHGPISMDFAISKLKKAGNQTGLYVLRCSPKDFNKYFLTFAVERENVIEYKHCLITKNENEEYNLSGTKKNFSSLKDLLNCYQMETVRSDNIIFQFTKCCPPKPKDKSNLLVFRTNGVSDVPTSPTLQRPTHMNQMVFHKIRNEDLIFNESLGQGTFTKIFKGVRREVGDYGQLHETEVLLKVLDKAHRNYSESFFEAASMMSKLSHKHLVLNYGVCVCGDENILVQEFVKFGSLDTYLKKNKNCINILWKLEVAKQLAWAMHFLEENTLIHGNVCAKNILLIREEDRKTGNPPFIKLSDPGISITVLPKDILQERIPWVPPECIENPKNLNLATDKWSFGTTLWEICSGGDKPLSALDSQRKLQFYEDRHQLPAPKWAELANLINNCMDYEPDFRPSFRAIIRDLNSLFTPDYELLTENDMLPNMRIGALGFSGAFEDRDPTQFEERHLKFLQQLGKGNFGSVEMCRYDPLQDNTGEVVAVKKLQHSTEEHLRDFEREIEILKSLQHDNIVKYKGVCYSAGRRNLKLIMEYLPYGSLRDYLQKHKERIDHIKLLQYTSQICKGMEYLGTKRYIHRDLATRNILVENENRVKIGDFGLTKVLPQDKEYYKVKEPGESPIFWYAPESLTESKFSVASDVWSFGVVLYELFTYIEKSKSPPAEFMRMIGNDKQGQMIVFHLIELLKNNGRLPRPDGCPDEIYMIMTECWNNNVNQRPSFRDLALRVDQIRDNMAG
# [4] = biological target: Tyrosine-protein kinase JAK1 (Homo sapiens, UniProt P23458); assay: Inhibition of human JAK1 assessed as reduction in phosphorylation of Biotin-Lyn-Substrate-2 after 1 hr in presence of ATP by ELISA
# [5] = biological target: T2, CDK2/Cyclin A2 (Homo sapiens) (UniProt P24941+P20248); assay: Inhibition of CDK2/CycA (unknown origin) at 0.01 uM; format: protein-complex assay
# [6] = biological target: High affinity nerve growth factor receptor (Homo sapiens) (UniProt P04629); assay: Inhibition of TRKA (unknown origin) at 0.01 uM
# High affinity nerve growth factor receptor (Homo sapiens), sequence (P04629 33-796 limits assumed): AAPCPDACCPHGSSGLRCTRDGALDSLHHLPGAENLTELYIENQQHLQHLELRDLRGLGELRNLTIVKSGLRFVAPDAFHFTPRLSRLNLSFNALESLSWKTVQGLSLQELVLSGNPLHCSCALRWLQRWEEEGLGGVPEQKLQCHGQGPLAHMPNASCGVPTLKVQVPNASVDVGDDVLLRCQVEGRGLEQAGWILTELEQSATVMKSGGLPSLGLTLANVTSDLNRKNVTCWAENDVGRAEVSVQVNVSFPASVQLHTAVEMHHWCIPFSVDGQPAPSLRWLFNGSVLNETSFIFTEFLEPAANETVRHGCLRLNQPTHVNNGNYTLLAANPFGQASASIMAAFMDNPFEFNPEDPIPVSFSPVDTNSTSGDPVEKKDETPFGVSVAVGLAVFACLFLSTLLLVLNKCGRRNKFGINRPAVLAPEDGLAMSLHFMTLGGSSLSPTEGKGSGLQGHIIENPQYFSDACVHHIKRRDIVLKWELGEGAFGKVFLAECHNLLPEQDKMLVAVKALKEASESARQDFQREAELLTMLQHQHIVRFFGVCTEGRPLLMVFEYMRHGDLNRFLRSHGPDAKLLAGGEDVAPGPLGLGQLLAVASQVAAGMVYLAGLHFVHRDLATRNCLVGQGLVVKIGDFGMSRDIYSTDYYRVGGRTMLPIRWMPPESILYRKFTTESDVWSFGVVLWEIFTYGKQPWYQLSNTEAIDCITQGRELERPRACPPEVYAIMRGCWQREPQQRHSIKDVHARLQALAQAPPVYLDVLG
# [7] = biological target: Tyrosine-protein kinase ZAP-70 (Homo sapiens) (UniProt P43403); assay: Inhibition of ZAP70 (unknown origin) at 1 uM
# [8] = AUC (0 to 24 hrs) in rat at 1 mg/kg, po; format: ADME, organism-based; design: dose 1 mg/kg, time < 24 hr, route oral; settings: in vivo
# [9] = biological target: Mitogen-activated protein kinase kinase kinase 9 (Homo sapiens) (UniProt P80192); assay: Inhibition of MLK1 (unknown origin) at 1 uM
# Mitogen-activated protein kinase kinase kinase 9 (Homo sapiens), sequence (P80192 whole entry, looked up, canonical isoform): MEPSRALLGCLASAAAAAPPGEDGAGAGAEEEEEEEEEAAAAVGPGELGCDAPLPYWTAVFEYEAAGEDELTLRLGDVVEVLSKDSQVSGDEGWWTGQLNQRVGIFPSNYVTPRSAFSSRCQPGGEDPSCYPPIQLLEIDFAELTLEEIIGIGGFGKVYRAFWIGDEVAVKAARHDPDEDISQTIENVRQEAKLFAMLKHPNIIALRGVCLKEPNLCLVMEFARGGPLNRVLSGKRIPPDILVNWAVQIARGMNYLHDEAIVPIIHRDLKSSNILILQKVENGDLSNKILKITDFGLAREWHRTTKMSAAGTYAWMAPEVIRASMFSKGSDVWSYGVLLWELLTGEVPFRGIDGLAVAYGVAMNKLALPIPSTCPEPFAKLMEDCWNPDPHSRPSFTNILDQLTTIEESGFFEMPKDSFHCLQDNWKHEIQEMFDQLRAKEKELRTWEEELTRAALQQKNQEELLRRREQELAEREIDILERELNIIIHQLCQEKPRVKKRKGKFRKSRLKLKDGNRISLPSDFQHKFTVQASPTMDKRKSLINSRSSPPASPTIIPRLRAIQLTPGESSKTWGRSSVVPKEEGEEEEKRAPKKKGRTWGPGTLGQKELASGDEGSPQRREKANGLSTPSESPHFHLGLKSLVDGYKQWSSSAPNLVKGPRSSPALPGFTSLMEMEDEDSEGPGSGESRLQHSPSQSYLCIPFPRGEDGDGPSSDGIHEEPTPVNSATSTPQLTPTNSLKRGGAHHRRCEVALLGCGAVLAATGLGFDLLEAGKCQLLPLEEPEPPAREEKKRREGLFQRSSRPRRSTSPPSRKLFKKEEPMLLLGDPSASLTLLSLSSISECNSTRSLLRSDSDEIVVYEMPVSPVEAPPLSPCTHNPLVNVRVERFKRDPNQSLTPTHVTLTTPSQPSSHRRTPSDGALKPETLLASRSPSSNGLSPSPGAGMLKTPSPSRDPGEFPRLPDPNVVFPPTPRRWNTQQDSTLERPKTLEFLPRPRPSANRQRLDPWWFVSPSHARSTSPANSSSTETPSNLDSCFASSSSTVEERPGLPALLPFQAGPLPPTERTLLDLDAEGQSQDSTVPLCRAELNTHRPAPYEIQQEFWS
# [10] = biological target: Casein kinase I isoform delta (Homo sapiens) (UniProt P48730); assay: Inhibition of CK1delta (unknown origin) at 1 uM
# Casein kinase I isoform delta (Homo sapiens), sequence (P48730 whole entry, looked up, canonical isoform): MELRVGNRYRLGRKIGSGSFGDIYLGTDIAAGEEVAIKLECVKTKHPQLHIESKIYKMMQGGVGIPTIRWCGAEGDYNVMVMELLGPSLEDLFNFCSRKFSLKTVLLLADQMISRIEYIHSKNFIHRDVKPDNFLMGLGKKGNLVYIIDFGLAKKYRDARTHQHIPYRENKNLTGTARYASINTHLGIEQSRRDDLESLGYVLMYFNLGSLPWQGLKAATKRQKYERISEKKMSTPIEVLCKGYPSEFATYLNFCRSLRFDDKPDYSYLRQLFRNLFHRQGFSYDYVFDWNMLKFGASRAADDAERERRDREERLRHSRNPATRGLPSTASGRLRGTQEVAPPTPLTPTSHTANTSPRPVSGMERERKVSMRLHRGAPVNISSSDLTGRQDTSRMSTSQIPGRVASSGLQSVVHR
# [11] = Half life in rat at 1 mg/kg, iv; format: ADME, organism-based; settings: in vivo
# [12] = Tmax in rat at 1 mg/kg, po; format: ADME, organism-based; settings: in vivo
# [13] = biological target: Serine/threonine-protein kinase Chk1 (Homo sapiens) (UniProt O14757); assay: Inhibition of CHK1 (unknown origin) at 1 uM
# [14] = biological target: Tyrosine-protein kinase BTK (Homo sapiens) (UniProt Q06187); assay: Inhibition of BTK (unknown origin) at 1 uM
# [15] = Volume of distribution at steady state in rat at 1 mg/kg, iv; format: ADME, organism-based; settings: in vivo, read-out: Vdss
# [16] = biological target: Angiopoietin-1 receptor (Homo sapiens) (UniProt Q02763); assay: Inhibition of TIE2 (unknown origin) at 1 uM
# [17] = biological target: Ephrin type-A receptor 2 (Homo sapiens) (UniProt P29317); assay: Inhibition of EPHA2 (unknown origin) at 1 uM
# [18] = biological target: High affinity nerve growth factor receptor (Homo sapiens) (UniProt P04629); assay: Inhibition of TRKA (unknown origin) at 0.1 uM
# [19] = biological target: High affinity nerve growth factor receptor (Homo sapiens) (UniProt P04629); assay: Inhibition of TRKA (unknown origin) at 1 uM
# [20] = biological target: Aurora kinase C (Homo sapiens) (UniProt Q9UQB9); assay: Inhibition of AurC (unknown origin) at 1 uM
# [21] = biological target: Focal adhesion kinase 1 (Homo sapiens) (UniProt Q05397); assay: Inhibition of FAK (unknown origin) at 1 uM
# [22] = AUC (0 to 24 hrs) in rat at 1 mg/kg, iv; format: ADME, organism-based; design: dose 1 mg/kg, time < 24 hr, route intravenous; settings: in vivo
# [23] = biological target: T2, CDK2/Cyclin A2 (Homo sapiens); assay: Inhibition of CDK2/CycA (unknown origin) at 0.1 uM; format: protein-complex assay
# [24] = Cmax in rat at 1 mg/kg, po; format: ADME, organism-based; design: dose 1 mg/kg, route oral; settings: in vivo
# [25] = Total clearance in rat at 1 mg/kg, iv; format: ADME, organism-based; settings: in vivo
# [26] = Effective permeability of the compound at pH 6.5 by PAMPA; format: ADME; settings: read-out: Peff
# How it was run: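 Parallel artificial membrane permeability assay, donor buffer pH 6.5; effective permeability reported in cm/sec (n=3).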
# [27] = test system: Rattus norvegicus; assay: Immunomodulatory activity in ACI-to-Lewis rat heterotopic cardiac transplant model assessed as cardiac allograft survival at 10 mg/kg, po coadministered with tacrolimus at 0.02 mg/kg, im dosed from day of transplantation once daily for 14 consecutive days; format: functional
# How it was run: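 ACI rat hearts transplanted heterotopically into Lewis recipients. Oral drug given once daily for 14 consecutive days starting on the day of operation. In the combination arm, tacrolimus was given intramuscularly once daily. Cardiac allograft survival was checked by daily palpation for 28 days and expressed as median survival time (MST).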
# [28] = biological target: Mitogen-activated protein kinase kinase kinase 9 (Homo sapiens) (UniProt P80192); assay: Inhibition of MLK1 (unknown origin) at 0.1 uM
# [29] = Intrinsic clearance in human liver microsomes in presence of NADPH; format: ADME, Microsome; settings: read-out: CLH
# How it was run: (§1)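 Incubation with rat or human liver microsomes plus NADPH-generating system; intrinsic clearance expressed as mL/min/kg (n=2).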
# [30] = biological target: Mitogen-activated protein kinase kinase kinase 9 (Homo sapiens) (UniProt P80192); assay: Inhibition of MLK1 (unknown origin) at 0.01 uM
# [31] = biological target: Epidermal growth factor receptor (Homo sapiens) (UniProt P00533); assay: Inhibition of EGFR (unknown origin) at 1 uM
# [32] = biological target: Bone morphogenetic protein receptor type-1A (Homo sapiens) (UniProt P36894); assay: Inhibition of BMPR1A (unknown origin) at 1 uM
# [33] = biological target: Receptor tyrosine-protein kinase erbB-2 (Homo sapiens) (UniProt P04626); assay: Inhibition of HER2 (unknown origin) at 1 uM
# [34] = biological target: T2, CDK2/Cyclin A2 (Homo sapiens); assay: Inhibition of CDK2/CycA (unknown origin) at 1 uM; format: protein-complex assay
# [35] = Oral bioavailability in rat at 1 mg/kg; format: ADME, organism-based; settings: in vivo
# [36] = Intrinsic clearance in rat liver microsomes in presence of NADPH; format: ADME, Microsome; settings: read-out: CLH; how it was run: as §1
# [37] = biological target: RAC-alpha serine/threonine-protein kinase (Homo sapiens) (UniProt P31749); assay: Inhibition of AKT1 (unknown origin) at 1 uM
# RAC-alpha serine/threonine-protein kinase (Homo sapiens), sequence (P31749 whole entry): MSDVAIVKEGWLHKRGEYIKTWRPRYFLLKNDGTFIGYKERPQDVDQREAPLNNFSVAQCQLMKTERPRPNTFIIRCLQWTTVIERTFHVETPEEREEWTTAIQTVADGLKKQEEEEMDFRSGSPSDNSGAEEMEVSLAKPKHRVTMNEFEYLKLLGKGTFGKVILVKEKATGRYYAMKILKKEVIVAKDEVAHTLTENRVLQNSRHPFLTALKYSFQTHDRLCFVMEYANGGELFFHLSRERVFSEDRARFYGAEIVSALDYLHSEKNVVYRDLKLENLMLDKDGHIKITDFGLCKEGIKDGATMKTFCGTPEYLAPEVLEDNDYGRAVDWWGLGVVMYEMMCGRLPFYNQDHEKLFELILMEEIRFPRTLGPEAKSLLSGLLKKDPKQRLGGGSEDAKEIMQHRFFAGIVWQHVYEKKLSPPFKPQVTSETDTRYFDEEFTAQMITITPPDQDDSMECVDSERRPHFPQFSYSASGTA
# [38] = biological target: Tyrosine-protein kinase ABL1 (Homo sapiens) (UniProt P00519); assay: Inhibition of ABL (unknown origin) at 1 uM
# [39] = biological target: Calcium/calmodulin-dependent protein kinase type II subunit alpha (Homo sapiens) (UniProt Q9UQM7); assay: Inhibition of CaMK2alpha (unknown origin) at 1 uM
# [40] = biological target: Tyrosine-protein kinase JAK3 (Homo sapiens) (UniProt P52333); assay: Inhibition of human JAK3 assessed as phosphorylation of Biotin-Lyn-Substrate-2 at 1 uM after 1 hr in presence of ATP by ELISA
# [41] = test system: Rattus norvegicus; assay: Immunomodulatory activity in ACI-to-Lewis rat heterotopic cardiac transplant model assessed as mean survival time at 0.02 mg/kg, im dosed from day of transplantation once daily for 14 consecutive days measured for 28 days; format: functional
structure (smiles),measurement,setting,value
N#Cc1ccc(N2CCC(Nc3cc(Nc4cnccn4)ncc3C(N)=O)CC2)nc1,IC50,[1],0.72 nM
same,IC50,[2],7700 nM
same,IC50,[3],4.1 nM
same,IC50,[4],2.5 nM
Cc1cnc(Nc2cc(NC3CCN(c4ccc(C#N)cn4)CC3)c(C(N)=O)cn2)cn1,IC50,[1],1.1 nM
same,IC50,[2],4800 nM
same,IC50,[3],5.3 nM
same,IC50,[4],6.7 nM
N#Cc1ccc(N2CCC(Nc3cc(Nc4ccncn4)ncc3C(N)=O)CC2)nc1,IC50,[1],0.61 nM
same,IC50,[2],17000 nM
same,IC50,[3],5.5 nM
same,IC50,[4],3.5 nM
C[C@@H]1CCCC[C@@H]1Nc1cc(Nc2ccccc2)ncc1C(N)=O,IC50,[1],37 nM
Cc1nccc(Nc2cc(NC3CCN(c4ccc(C#N)cc4)CC3)c(C(N)=O)cn2)n1,inhibition,[5],27%
same,inhibition,[6],8%
same,inhibition,[7],-2%
same,IC50,[2],> 100000 nM
same,AUC(0-t) at 24 h,[8],278 ng·h/mL
same,inhibition,[9],96%
same,inhibition,[10],25%
same,half-life,[11],3.4 h
same,Tmax,[12],0.4 h
same,inhibition,[13],33%
same,inhibition,[14],49%
same,Vd,[15],3.5 L/kg
same,inhibition,[16],8%
same,inhibition,[17],11%
same,inhibition,[18],49%
same,inhibition,[19],94%
same,inhibition,[20],28%
same,inhibition,[21],18%
same,AUC(0-t) at 24 h,[22],1180 ng·h/mL
same,inhibition,[23],76%
same,IC50,[3],3.5 nM
same,IC50,[4],4.2 nM
same,Cmax,[24],52.9 ng/mL
same,clearance,[25],14.3 mL/min/kg
same,Papp,[26],> 30 ×10⁻⁶ cm/s
same,MST,[27],22.5 days
same,inhibition,[28],84%
same,CLint scaled,[29],109 mL/min/kg
same,inhibition,[30],26%
same,inhibition,[31],19%
same,inhibition,[32],3%
same,inhibition,[33],14%
same,inhibition,[34],96%
same,bioavailability,[35],23.6%
same,CLint scaled,[36],146 mL/min/kg
same,inhibition,[37],10%
same,inhibition,[38],54%
same,inhibition,[39],-1%
CN(c1ccccc1)c1cc(NCc2ccccc2)c(C(N)=O)cn1,IC50,[1],> 1000 nM
same,inhibition,[40],40%
NC(=O)c1cnc(N)cc1NCc1ccccc1,IC50,[1],> 1000 nM
same,inhibition,[40],41%
Cc1nc2cc(Nc3cc(NC4CCN(c5ccc(C#N)cn5)CC4)c(C(N)=O)cn3)ccc2o1,IC50,[1],22 nM
same,IC50,[3],400 nM
Cc1cncc(Nc2cc(NC3CCN(c4ccc(C#N)cn4)CC3)c(C(N)=O)cn2)n1,IC50,[1],1 nM
same,IC50,[2],5400 nM
same,IC50,[3],4 nM
same,IC50,[4],1.9 nM
N#Cc1ccc(N2CCC(Nc3cc(Nc4ccccn4)ncc3C(N)=O)CC2)nc1,IC50,[1],0.46 nM
same,IC50,[2],360 nM
same,IC50,[4],2.9 nM
Cc1nccc(Nc2cc(NC3CCN(c4ccc(C#N)cn4)CC3)c(C(N)=O)cn2)n1,IC50,[2],8100 nM
same,IC50,[3],3.2 nM
same,IC50,[4],5.4 nM
C=CC[C@@H]1/C=C(\C)C[C@H](C)C[C@H](OC)[C@H]2O[C@@](O)(C(=O)C(=O)N3CCCC[C@H]3C(=O)O[C@H](/C(C)=C/[C@@H]3CC[C@@H](O)[C@H](OC)C3)[C@H](C)[C@@H](O)CC1=O)[C@H](C)C[C@@H]2OC [TACROLIMUS ANHYDROUS],MST,[41],6.5 days
N#Cc1ccc(N2CCC(Nc3cc(Nc4ccccc4)ncc3C(N)=O)CC2)nc1,IC50,[1],18 nM
same,IC50,[3],190 nM
Cc1nc2ccc(Nc3cc(NC4CCN(c5ccc(C#N)cn5)CC4)c(C(N)=O)cn3)cc2o1,IC50,[1],25 nM
same,IC50,[3],130 nM
Cc1nccc(Nc2cc(N[C@@H]3CCN(c4ccc(C#N)cn4)C[C@@H]3F)c(C(N)=O)cn2)n1,IC50,[2],> 100000 nM
same,IC50,[4],0.24 nM
